# Measurements of several laboratories.
# Protocols differ between the studies behind these lines.
# Target: Aurora kinase A (AURKA, Homo sapiens, UniProt O14965)
# Sequence (O14965 1-403, as in one of the studies): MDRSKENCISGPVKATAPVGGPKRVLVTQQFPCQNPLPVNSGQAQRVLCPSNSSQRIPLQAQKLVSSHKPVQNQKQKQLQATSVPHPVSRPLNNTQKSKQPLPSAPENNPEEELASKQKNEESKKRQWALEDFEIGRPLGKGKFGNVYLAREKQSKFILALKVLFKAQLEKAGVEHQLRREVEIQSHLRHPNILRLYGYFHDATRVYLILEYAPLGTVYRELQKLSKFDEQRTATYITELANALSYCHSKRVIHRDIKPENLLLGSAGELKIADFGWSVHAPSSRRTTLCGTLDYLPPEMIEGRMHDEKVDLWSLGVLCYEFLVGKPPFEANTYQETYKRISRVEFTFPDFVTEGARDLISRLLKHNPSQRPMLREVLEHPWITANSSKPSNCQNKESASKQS
SMILES,test,conditions,remaining binding [%]
CC(C)(C)c1ccc(-c2nc(CBr)nn2-c2cccc(O)c2)cc1,"cell-free assay, competition with immobilised ligand",10 µM,91
C[C@@H](c1ccc(-n2cnc3c(N)ncnc32)cc1)N1CCc2nn(C)c(Cc3ccccc3)c2C1=O,"binding, competition with immobilised ligand",0.1 µM,73
N#Cc1ccccc1CSc1nnc2c(n1)[nH]c1ccccc12,"binding, competition with immobilised ligand",10 µM,100
C[C@H](c1ccc(F)cc1)N(Cc1cccc(C(=O)O)c1)C(=O)c1cnc2ccccc2c1,"cell-free assay, competition with immobilised ligand",1 µM,100
CCN1CCN(Cc2ccc(C(=O)Nc3ccc(C)c(Oc4ccc5c(c4)CC(=O)N5)c3)cc2C(F)(F)F)CC1,"binding, competition with immobilised ligand",1 µM,100
COc1cnc(Nc2cccc(S(N)(=O)=O)c2)nc1N1CCN(c2ccccc2)CC1,"binding, competition with immobilised ligand",1 µM,85
O=C(NCc1ncc(C(F)(F)F)cc1Cl)c1ccc2c(c1)C1(CCS(=O)(=O)CC1)[C@@H](C1CC1)N2S(=O)(=O)c1ccc(F)cc1,"cell-free assay, competition with immobilised ligand",1 µM,81
COc1cc(C(=O)N2CCC(N3CCN(C)CC3)CC2)ccc1Nc1ncc2c(n1)N(C)c1ccccc1C(=O)N2C,"binding, competition with immobilised ligand",10 µM,1.2
c1cnn2ncc(-c3ccnc(N4CCC45COC5)n3)c2c1,binding,1 µM,90
O=C(NCCCN1CCOCC1)c1ccc(Nc2ncc(Cl)c(-c3ccc(Cl)s3)n2)cc1,"binding, competition with immobilised ligand",1 µM,12
CN(C)c1nccc(-c2cnc3ncccn23)n1,binding,1 µM,49
Nc1cnc(N2CCc3cc(S(=O)(=O)Nc4c(F)cc(Cl)cc4F)cc(N4CCCC4=O)c32)nc1,"cell-free assay, competition with immobilised ligand",1 µM,100
C[C@@H]1CN(c2ccc3ncc(-c4ccc5[nH]nc(C6CC6)c5c4)n3n2)C[C@H](C)O1,"binding, competition with immobilised ligand",0.5 µM,85
O=C(c1ccc(Nc2ncc(Cl)c(-c3cc4ccccc4s3)n2)cc1)N1CCC(N2CCCC2)CC1,"binding, competition with immobilised ligand",1 µM,9.2
C[C@@H]1CCN(c2nccc(-c3cnn4ncccc34)n2)C1,binding,1 µM,92
O=C(c1ccc(Nc2ncc(Cl)c(-c3ccc(Cl)s3)n2)cc1)N1CCC(N2CCCC2)CC1,"binding, competition with immobilised ligand",1 µM,1.9
Cc1c(NC(=O)c2cc(C(N)=O)nc3cc(F)ccc23)c(C(F)(F)F)nn1Cc1ccc(C(C)(C)C)cc1,"cell-free assay, competition with immobilised ligand",1 µM,100
C=CC(=O)N1CCC(C(=O)NCC(=O)N2CCN(c3nc(-c4cnc(N)nc4C(F)F)nc(N4CCOCC4)n3)CC2)CC1,"binding, competition with immobilised ligand",1 µM,96
O=c1nc(-c2ccccn2)sc2ccccc12,"cell-free assay, competition with immobilised ligand",1 µM,87
F[C@@H]1CCN(c2nccc(-c3cnn4ncccc34)n2)C1,binding,1 µM,91
COc1cc(-c2cn(C3CCc4ccccc4N(CC(F)(F)F)C3=O)nn2)ccc1-n1ccc(C)n1 (centres unmarked),"cell-free assay, competition with immobilised ligand",1 µM,58
Cc1cnn2ncc(-c3ccnc(N(C)C)n3)c2c1,binding,1 µM,99
COc1ccc2cc(OCC3(C(=O)O)CN(C(=O)c4ccc(F)cc4)C3)ccc2c1,"cell-free assay, competition with immobilised ligand",1 µM,100
O=C(NCC1CCOCC1)c1n[nH]cc1NC(=O)c1c(F)cccc1F,"binding, competition with immobilised ligand",1 µM,87
CSc1cccnc1N1CCN(Cc2nc3ccccc3[nH]2)CC1,"cell-free assay, competition with immobilised ligand",1 µM,74
N[C@@H]1CCN(c2nccc(-c3cnn4ncccc34)n2)C1,binding,1 µM,100
